Shown are actives, neighbours in structure and some others; about 0.79% of the full set was active somewhere.
mIAP activ – activators of mouse IAP, primary screen, biochemical, luminescence, uHTS. AID 2805, 2010. muIAP, CDP-Star luminescence, 30 min; hits give high values; 1 = vehicle-only enzyme signal, 0 = enzyme-free wells. activation factor at 10 µM. hit rate 0.24% among 330,000;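 active means activation factor of at least 2 at 20 µM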
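Assay system: mouse IAP enzyme; Reagent: CDP-Star chemiluminescent phosphatase substrate; Compound: DMSO-dissolved test compounds; Incubation: 30 min, room temperature; Technique: luminescence from enzymatic CDP-Star hydrolysis; Controls: DMSO-only wells and no-enzyme negative control.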
bIAP activator – bovine intestinal alkaline phosphatase activators, primary screen, biochemical, bovine IAP, CDP-star luminescence | purified bovine IAP, 30 min; hits give high values; fold of DMSO-control signal, blank-subtracted | activation factor at 20 µM | hit rate 0.17% among 200,000;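 active means activation factor of 2 or more at 20 µM, a signal rise over negative controls twice the positive control's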
hIAP act – human IAP activators, primary screen, biochemical, luminescence, uHTS; Intestinal-type alkaline phosphatase (Homo sapiens), P09923; purified human IAP, CDP-Star luminescence, 30 min; hits give high values; 1 = vehicle-only enzyme, 0 = enzyme-free background; activation factor at 10 µM; hit rate 0.16% among 330,000;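 active means activation factor of the enzyme at least 2-fold when tested at 20 µM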
Target sequence (P09923 whole entry, looked up): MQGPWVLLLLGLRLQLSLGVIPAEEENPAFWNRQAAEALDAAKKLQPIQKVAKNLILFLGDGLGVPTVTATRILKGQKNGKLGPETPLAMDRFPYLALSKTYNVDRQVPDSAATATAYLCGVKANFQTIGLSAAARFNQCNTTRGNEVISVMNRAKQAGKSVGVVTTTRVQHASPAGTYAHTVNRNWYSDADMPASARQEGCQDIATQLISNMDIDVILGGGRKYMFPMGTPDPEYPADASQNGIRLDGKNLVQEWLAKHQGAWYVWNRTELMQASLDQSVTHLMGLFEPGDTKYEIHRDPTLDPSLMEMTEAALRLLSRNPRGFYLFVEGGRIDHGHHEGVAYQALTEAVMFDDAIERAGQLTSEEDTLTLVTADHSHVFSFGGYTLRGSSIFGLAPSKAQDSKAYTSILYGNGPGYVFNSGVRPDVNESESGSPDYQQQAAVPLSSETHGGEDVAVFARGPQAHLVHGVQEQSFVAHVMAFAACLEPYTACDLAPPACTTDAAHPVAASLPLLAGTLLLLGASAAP
hIAP inh – human IAP inhibitors, primary screen, biochemical, luminescence, uHTS | Intestinal-type alkaline phosphatase (Homo sapiens), P09923 | purified IAP, CDP-Star luminescence, 30 min | inhibition, % at 10 µM | hit rate 0.12% among 330,000 | AID 2544, 2010;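 active means inhibition reaching a set limit with compound at 10 µM in the primary screen, cut at about 35% in these data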;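 further: plate controls were DMSO wells with enzyme for no effect and no-enzyme buffer wells for full effect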
mIAP block – inhibitors of mouse IAP, primary screen, biochemical, luminescence, uHTS. hit rate 0.2% among 330,000. intestinal alkaline phosphatase [Mus musculus]. purified mouse IAP, CDP-Star luminescence, 30 min. AID 2806, 2010. inhibition, % at 10 µM;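 active means inhibition of at least 40% at 10 µM in the primary screen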;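 further: plate controls were DMSO with enzyme for no effect and no enzyme wells for full effect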
bIAP inhibitor – bovine intestinal alkaline phosphatase inhibitors, primary screen, selectivity assay for TNAP inhibitor project, biochemical, bovine IAP, CDP-star luminescence; alkaline phosphatase, intestinal [Bos taurus]; purified bovine IAP, 30 min; inhibition, % at 20 µM; 190,000 tested, under 10 active; AID 1019, 2008;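 active means over 50% inhibition of intestinal alkaline phosphatase at 20 µM in the single-dose screen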
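Incubation: 30 min reaction at room temperature / Material: purified bovine intestinal alkaline phosphatase (IAP) enzyme / Input: enzyme at 1/65,000,000 dilution / Dosing: 20 µM single dose / Signal: CDP-star luminescence signal / Reagent: CDP-star chemiluminescent phosphatase substrate, 30 µM final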
hIAP act confirm – human IAP activators, confirmation, biochemical, luminescence, single concentration, uHTS hits. shares compounds with hIAP act. purified IAP, CDP-Star luminescence, 30 min; hits give low values. activation (%Activity, negative = activation), % at 8.3 µM. hit rate 10% among 880;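 active means at least twofold enzyme activation in any of six single-dose repeats, which the averaged readout prints as negative percent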
mIAP inh confirm – inhibitors of mouse IAP, confirmation, biochemical, luminescence, single concentration; shares compounds with mIAP block; purified mouse IAP, CDP-Star luminescence, 30 min; inhibition, % at 10 µM; hit rate 4.7% among 11,000; AID 434971, 2010;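 active means inhibition of at least 40% at 10 µM in either of the two replicates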;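 further: plate controls were DMSO wells with enzyme for no effect and buffer wells lacking enzyme for full effect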
* marks the source's active call; other numbers are inactive results; i = inactive; . = no result shown; ! = a repeat was not active.

SMILES	mIAP activ	bIAP activator	hIAP act	hIAP inh	mIAP block	bIAP inhibitor	hIAP act confirm	mIAP inh confirm
CC(=O)N1C(=O)NC2=C(C(=O)CCC2)C1c1cccc([N+](=O)[O-])c1 (stereo not given)	1	.	1	-2	-1	.	.	.
O=C(N[C@@H](Cc1ccccc1)C(=O)NCc1ccc(F)cc1)C1CCNCC1	1	.	0.89	11	-3	.	.	.
CCN(C1=NS(=O)(=O)c2ccccc21)N(CC)S(=O)(=O)c1ccc(C)cc1	0.79	0.9	1	-4	21	9	.	.
Oc1cccc(NC(=S)Nc2ccc(SC(F)F)cc2)c1	0.87	1.1	0.94	6	13	-11	.	.
CCCCNC(=O)c1cn(CC)c2ccc(S(=O)(=O)N3CCCC3)cc2c1=O	1	.	0.82	18	-2	.	.	.
CCn1nc(C)c(CN2CCC(C(=O)Nc3cccc(-c4cccc(F)c4)c3)CC2)c1C	4.9*	.	6.1*	i	-387	.	51	-208
CC(C)NC(=O)Nc1ccc2c(c1)C(=O)N([C@H](C)CO)C[C@H](C)[C@@H](CN(C)S(=O)(=O)c1cccs1)O2	1.4	.	0.98	2	-42	.	.	.
O=C(Nc1cccc(-c2cccc(Cl)c2)c1)C1CCN(Cc2ccon2)CC1	2.3*	.	2*	-101	-133	.	-11	-73
Cn1nc(C(=O)NC2CCCCC2)c2ccccc2c1=O	0.96	1	0.88	12	4	4	.	.
CCCSc1n[nH]c(NC(C)=O)n1	0.93	1	1	-3	7	0	.	.
COc1cccc(N2C(=O)Nc3ccc(Br)cc3C2(O)C(=O)NCCCN(C)C)c1 (stereo not given)	1	.	0.94	6	-4	.	.	.
Cc1ccc(NC(=O)C2CC(=O)n3c(nc4ccccc43)N2)cc1C (stereo not given)	3.5*	.	2.1*	-115	-251	.	-2	-120
Oc1ccc(/C=N/Nc2ncnc3nc[nH]c23)cc1	0.77	.	1.4	-45	23	.	.	.
O=C(N/N=C/c1ccc(O)cc1O)C(=O)N/N=C/c1ccc(O)cc1O	0.47	.	2.3*	-128	54*	.	19	67*
CC(C)c1ccc(NC(=O)NC2CCN(CC(=O)Nc3cccc4ccccc34)CC2)cc1	4.2*	1.8	2.2*	-122	-323	-83	-26	-272
COC(=O)C1CCN(c2ccc(Cl)nn2)CC1	1	1	0.82	18	0	-3	.	.
CCN1/C(=C/C=C/c2sc3ccccc3[n+]2CC)Sc2ccccc21	0.52	.	0.63	37*	48*	.	7	51*
O=C(O)c1ccc(N=Nc2c(O)[nH]c3ccc(Br)cc23)cc1	0.89	.	0.91	9	11	.	.	.
Cc1nn(C(C)C)c(C)c1CN1CCC(C(=O)Nc2cccc(-c3cccc(F)c3)c2)CC1	4.7*	.	11*	i	-373	.	-21	-389
COc1ccccc1/C=C/C=N/n1c(-c2cc(C)[nH]n2)n[nH]c1=S	1	1	2.1*	-111	-1	0	11	.
CC(=O)c1cccc(NC(=O)NC2CCCc3ccccc32)c1 (stereo not given)	1.4	1	0.96	4	-38	0	.	.
Nc1c(/C=C2/C=CC(=O)C(O)=C2)c(=O)nc2sc(CC(=O)N3CCCC3)nn12	0.42	.	0.52	48*	58*	.	17	78*
CCOc1cc(/C=C2\CCn3c2nc2cc(Cl)ccc2c3=O)ccc1O	0.88	.	0.89	11	12	.	.	.
COc1ccc(C(=O)Nc2ccccc2N2CCN(C(=O)c3ccccc3)CC2)cc1Br	0.93	.	0.99	1	8	.	.	.
O=C1CSC(=S)N1/N=C/c1ccc(Cl)c([N+](=O)[O-])c1	0.49	.	1	-3	50*	.	.	48*
SMILES	mIAP activ	bIAP activator	hIAP act	hIAP inh	mIAP block	bIAP inhibitor	hIAP act confirm	mIAP inh confirm
CN1CCN(NC(=O)c2ccc(Br)c(S(=O)(=O)N3CCOCC3)c2)CC1	0.67	1	1.1	-7	33	4	.	.
C=Cc1c(C)c2cc3[nH]c(cc4nc(cc5nc(cc1[nH]2)C(C)=C5CCC(=O)O)C(CCC(=O)O)=C4C)c(C)c3C=C	0.58	.	0.86	14	42*!	.	.	42*
Cc1cccc(NC(=O)NCC2CCN(c3ccc(S(=O)(=O)N4CCOCC4)cc3)CC2)c1	3.5*	.	2.1*	-108	-251	.	-20	-156
Cc1cccc2sc(NNC(=O)c3cc(=O)c4ccccc4o3)nc12	0.69	1.1	2	-95	31	-14	.	.
CCS(=O)(=O)Nc1ccc(C2=NN(S(=O)(=O)CC)C(c3cccs3)C2)cc1 (stereo not given)	0.93	.	1.1	-10	7	.	.	.
O=C(NN1C(=O)/C(=C/c2ccc(O)cc2)SC1=S)c1ccccc1O	0.6	.	0.64	36*	40*	.	-23	56*
Cc1c(CN2CCC(C(=O)Nc3cccc(-c4cccc(Cl)c4)c3)CC2)cnn1C	5*	.	6.4*	i	-402	.	-18	-312
CCOc1cccc(CN2CCC(n3nccc3NC(=O)CCCc3ccccc3)CC2)c1	2.4*	.	3.5*	-246	-138	.	-10	-130
CCN(CC)C(=O)COc1ccc(S(=O)(=O)N2CCOCC2)cc1	1.1	0.9	2.4*	-145	-7	8	-26	.
CC(C)c1ccc(NC(=O)C2CC(=O)Nc3nc4ccccc4n32)cc1 (stereo not given)	2.9*	.	2.4*	-137	-189	.	-43	-138
CCOC(=O)[C@H]1[C@H]2COc3cc(OC)ccc3[C@@H]2N2C(=O)N(c3cccc(Cl)c3)C(=O)[C@@]12C	0.81	.	0.86	14	19	.	.	.
O=C(NNC(=S)NCc1ccco1)c1ccccc1Br	0.84	.	2.3*	-126	16	.	41	.
CCC1CCC(C(=O)NNC(=O)c2cc(-c3ccco3)[nH]n2)CC1 (stereo not given)	0.45	1.2	2*	-105	55*	-25	0	60*
O=C(NCc1cccnc1)c1cc2ccccc2oc1=O	1.1	1	1	0	-6	1	.	.
O=c1oc2ccccc2c2oc3cc(O)c(O)cc3c12	0.42	.	0.3	70*	58*	.	24	67*
